Hits are enriched below; roughly 2.5% of the tested compounds scored in any of these assays.
TRPML3 ag = agonists of human TRPML3 channel. activation, % at 3 µM. Q8TDD5. hit rate 0.29% among 220,000. AID 1448. HEK293 TRPML3-YFP, Fluo-8 calcium fluorescence; 100% = the carbachol control signal;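 active = activation above its plate's cutoff, the mean activation of the plate's test wells plus 3 SD, cut at about 12% in these data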;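 also: 0% = DMSO only wells and 100% = carbachol wells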
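Test system – HEK293 line with stable expression of human TRPML3-YFP channel · Control set – carbachol 87 µM final as high control (100%), DMSO as low control (0%) · Signal – Fluo-8 calcium dye fluorescence, ex 470-495, em 515-575 nm · Incubation – 1-h 37 °C dye load, 5-s basal, 120-s post-compound reads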
CHO parental Ca = counter-screen for OX1R antagonists: effect in parental CHO cells. parental CHO-K1, ATP-induced calcium, Fluo-8 fluorescence. AID 463079. inhibition, % at 5.6 µM. hit rate 0.63% among 330,000;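 active = inhibition above that plate's mean sample inhibition plus 3 SD, cut at about 26% in these data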;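 also: 0% = ATP-challenged DMSO wells and 100% = DMSO wells without ATP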
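material = parental CHO cells | also added = ATP as calcium-mobilizing challenge | dosing = single point at 5.6 µM | detection = intracellular calcium via Fluo-8 no-wash fluorescent dye | read-out = % inhibition | benchmarks = low control ATP plus DMSO, high control DMSO only | repeats = one well per compound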
OX1R antag-1 = human HCRTR1 antagonism. CHO/OX1R cells, Fluo-8 calcium fluorescence, orexin A. inhibition, % at 5 µM. hit rate 0.43% among 330,000;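 active = inhibition above its plate's threshold, mean inhibition of all tested compounds on the plate plus 3 SD, cut at about 37% in these data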;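 also: 0% = orexin A challenge wells and 100% = SB-334867-A antagonist wells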
Target sequence (O43613 whole entry, looked up): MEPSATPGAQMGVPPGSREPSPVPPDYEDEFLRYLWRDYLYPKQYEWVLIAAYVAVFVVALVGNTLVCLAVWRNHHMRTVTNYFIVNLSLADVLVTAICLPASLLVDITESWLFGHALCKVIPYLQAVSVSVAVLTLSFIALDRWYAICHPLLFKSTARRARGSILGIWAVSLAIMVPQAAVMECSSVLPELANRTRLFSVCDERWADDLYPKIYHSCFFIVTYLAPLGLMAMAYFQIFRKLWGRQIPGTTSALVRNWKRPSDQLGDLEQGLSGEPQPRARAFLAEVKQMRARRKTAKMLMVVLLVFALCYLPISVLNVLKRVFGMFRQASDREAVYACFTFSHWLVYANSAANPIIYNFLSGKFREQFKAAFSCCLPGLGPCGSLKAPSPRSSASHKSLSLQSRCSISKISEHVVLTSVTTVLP
zfTRPN1 agonist = activates the zebrafish TRPN1 channel; HEK293 zebrafish TRPN1-YFP, Fluo-8 calcium fluorescence; 100% = response to 87 µM carbachol; hit rate 0.18% among 220,000; activation, % at 3 µM;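 active = activation above its plate's cutoff, the mean activation of test wells on that plate plus 3 SD, cut at about 19% in these data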;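 also: 0% = DMSO alone and 100% = 87 µM carbachol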
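Material – zebrafish TRPN1-YFP in HEK293 cells · Doses – 3 µM single point · Schedule – dye 1 h 37 °C plus 30 min RT · Signal – Fluo-8 calcium fluorescence, excitation 470-495 nm, emission 515-575 nm · Read-out – % activation versus carbachol response · Control set – carbachol high, DMSO low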
OX1R antag-2 = OX1R (human) antagonism | O43613 | OX1R-expressing cells, FRET antagonist read-out | inhibition, % at 6.6 µM | hit rate 1.8% among 330,000 | AID 485270; in the data active = inhibition mostly above about 38%, no sharp cut-off; inactive = mostly below about 40%;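 also: 0% = agonist challenge alone and 100% = reference antagonist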
* marks the source's active call; other numbers are inactive results; / = not tested or not shown.

SMILES | TRPML3 ag | CHO parental Ca | OX1R antag-1 | zfTRPN1 agonist | OX1R antag-2
CCOc1ccc(N(CC(=O)Nc2cccc(Cl)c2)S(=O)(=O)c2c(C)noc2C)cc1 | 0 | 40* | -5 | 1 | 18
CCC(C(=O)NC1CCCCC1)N(Cc1cccs1)C(=O)CCC(=O)Nc1cc(C)on1 (centres undefined) | / | -20 | -23 | / | 3
COc1cc2c(cc1OC)-c1cc3ccc(OC)c(OC)c3c[n+]1CC2 | / | -3 | -13 | / | 62*
CC(=O)Nc1ccc(/C=N/N2C(=O)NC(C)(c3ccc(OC(F)F)cc3)C2=O)cc1 (centres undefined) | 4 | 36* | 53* | 18 | -10
O=C(Nc1ccccc1)c1ccccc1NS(=O)(=O)c1ccc(Cl)s1 | 16* | 28* | 9 | 29* | 65*
COC(=O)Cc1ccc(NC(=S)NNC(=O)C2CC2)cc1 | 1 | -6 | -9 | 2 | 6
Nc1nnc(CC(=O)N/N=C/c2cccc(OCCOc3ccccc3)c2)s1 | 1 | 19 | 0 | 0 | 40
O=C1CCCC(O)=C1N=Nc1cccc(S(=O)(=O)N2CCOCC2)c1 | 0 | -9 | -16 | 2 | 8
N#Cc1cccc(NC(=O)CSc2ccc3c4c(cccc24)C(=O)c2ccccc2-3)c1 | 3 | 59* | 75* | 3 | 62
CCOc1[nH]n(-c2ccc(Cl)cc2)c(=O)c1C=Nc1ccc(Cl)cc1 | 0 | 38* | -7 | 0 | 22
O=C1/C(=C\c2ccc(O)cc2)SC(=S)N1/N=C/c1ccc(O)cc1 | 7 | 15 | 22 | 21* | 18
O=C(CN1CCN(S(=O)(=O)N2CCCCC2)CC1)Nc1cc(Cl)cc(Cl)c1 | / | -23 | -30 | / | 2
COc1ccc(-c2cc(C3CCN(c4ccc(C(C)=O)cc4[N+](=O)[O-])CC3)[nH]n2)cc1 | 0 | 50* | 25 | 1 | 36
COC(=O)c1cc(C(=O)OCC(=O)NC2CCCC2)cc([N+](=O)[O-])c1 | / | 1 | -13 | / | 34
O=C(COC(=O)c1ccccc1Nc1ccccc1)c1ccccc1 | 1 | 6 | 43* | -1 | 20
COC(=O)c1sc(N2CCN(c3ccc(Cl)cc3)CC2)nc1N | 1 | 44* | 19 | 1 | 21
COc1ccc(NC(=O)c2oc3ccccc3c2C)c(OC)c1 | 0 | -21 | 2 | 0 | 53*
O=S(=O)(Nc1nc2ccccc2nc1Cl)c1cccc(C(F)(F)F)c1 | / | 6 | -17 | / | 50*
CC(C)=C(NC(=O)c1ccccc1)C(=O)Nc1cccc(C(=O)O)c1 | 0 | -6 | -8 | 2 | 24
Cc1cc(=O)n2[nH]c(N)c(N=Nc3ccccc3)c2n1 | 2 | -2 | -9 | 0 | 20
COc1ccc(-c2cn3cc(Cl)ccc3n2)cc1OC | -1 | -19 | 19 | -2 | 45*
CS(=O)(=O)O/N=C1\CCCCC1c1ccc([N+](=O)[O-])cc1[N+](=O)[O-] (centres undefined) | / | -4 | -3 | / | 49*
Cc1cccc(C(C(N)=O)c2ncc(C(F)(F)F)cc2Cl)c1 (centres undefined) | 0 | -15 | -8 | -1 | 4
O=C(N/N=C/c1ccco1)c1cc(-c2ccc(Cl)s2)[nH]n1 | 0 | -4 | -2 | 1 | 56
CCOC(=O)COc1ccc2c3c(c(=O)oc2c1)CCCC3 | / | -18 | -32 | / | -10
SMILES | TRPML3 ag | CHO parental Ca | OX1R antag-1 | zfTRPN1 agonist | OX1R antag-2
COc1ccc(Nc2sc(C(=O)Nc3cccc(Cl)c3)c(N)c2C(=O)Nc2ccccc2OC)cc1 | 3 | 48* | 51* | 6 | 0
COc1ccc(C(=O)NCCc2nnc3ccc(SCC(=O)N4CCOCC4)nn23)cc1 | / | -3 | -50 | / | 6
O=C(CNC(=O)c1ccco1)OCC(=O)c1ccc(Cl)cc1 | 0 | -3 | -8 | 2 | 5
Cc1ccc(C)c(CN2CCCN(C(=O)Cn3ncc4c3-c3ccccc3OC4)C2)c1 | 0 | -16 | 3 | 1 | 56*
CCCNc1[nH]c(=O)n(C)c(=O)c1N=O | 0 | -3 | -21 | 0 | 69*
NC(=O)c1c(NC(=O)c2ccccc2F)sc2c1CCCC2 | / | -12 | -17 | / | 74*
Cc1cccc(NC(=O)CCNC(=O)c2ccc(Br)cc2)c1 | / | -15 | -22 | / | 13
CCN(CC)C(=O)c1ccc(COc2ccc(Cl)c(C)c2)o1 | / | 44* | -13 | / | 19
O=[n+]1c2c(n([O-])c3cc(F)c(N4CCCC4)cc31)CCC2 | 6 | 3 | 8 | 3 | 68*
C=CCn1c(C)cc(C(=O)CSc2nc3ccccc3c(=O)[nH]2)c1C | 2 | 55* | 55* | 0 | 61*
Cc1c(NC(=O)/C(C#N)=C/c2ccc(-c3ccc(Cl)c(Cl)c3)o2)c(=O)n(-c2ccccc2)n1C | 0 | -19 | -30 | 0 | 17
Cc1c(C(=O)OCC(=O)N(C)Cc2ccccc2)oc2ccccc12 | / | -12 | 26 | / | 60*
Cc1ccc(Nc2ccc3nonc3c2[N+](=O)[O-])cc1 | 1 | -17 | -7 | -2 | 64*
O=C(NCc1cccc(CNC(=O)C(=O)NCc2ccco2)c1)C(=O)NCc1ccco1 | -1 | 33* | 14 | -3 | 5
COc1cc(CCc2ccccc2)c(C(=O)O)c(O)c1C/C=C(/C)CCC=C(C)C | / | 46* | 23 | / | 15
O=C(CNCc1ccccc1)NC1C2CC3CC(C2)CC1C3 (centres undefined) | / | -21 | -30 | / | 6
O=C(CCN1CCN(CCO)CC1)Nc1ccc(OCc2ccccc2)cc1 | 1 | -8 | -2 | 0 | 13
CC(C)CC(=O)Nc1nnc(SCC(=O)NCC2CCCO2)s1 (centres undefined) | / | 8 | -4 | / | 31
O=C(O)c1ccc(-c2ccc(/C=N/Nc3ccc([N+](=O)[O-])cc3)o2)cc1 | 24* | 64* | 77* | 39* | -1
O=C(Oc1ccc2ccccc2c1Br)N1CCCCCC1 | 0 | 33* | -15 | -1 | 18
CCOc1ccc(NC(=O)Cn2sc3nc(C)cc(C)c3c2=O)cc1 | 1 | 46* | 52* | 0 | 5
Nc1cccc2cc(-c3ccccc3)oc12 | / | -8 | -14 | / | 4
COc1ccc([N+](=O)[O-])cc1NC(=O)CSc1ccc2ccccc2c1 | 0 | 24 | -3 | 1 | 61*
O=S(=O)(NCC1CCCO1)c1ccc(S(=O)(=O)N(Cc2ccc(F)cc2)Cc2ccccn2)cc1 (centres undefined) | 1 | -26 | -11 | -1 | 18
Cn1c(SCc2cccc([N+](=O)[O-])c2)nc2ccccc2c1=O | / | 36* | 68* | / | 54*
CCCN1C(=O)c2cccc3c(N4CCCCC4)ccc(c23)C1=O | 7 | -5 | 4 | 23* | 7
Cc1ccc(Nc2c(-c3ccccn3)nc3ccc(C)cn23)cc1 | -1 | 36* | -26 | -3 | 27
Nc1cccc2c1C(=O)N(CCOc1ccccc1F)C2=O | / | -4 | -4 | / | 7
